# Screening results: PubChem, several laboratories
# Rows were chosen to be rich in hits. Some 6.4% of all compounds tested hit in one or more screens of this group.
# CHOP inh: blocks CHOP induction under ER stress; CHO-K1 CHOP-promoter luciferase, tunicamycin-induced, 15-18 h; inhibition, % at 10 µM; hit rate 3.8% among 220,000;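 active = compounds that reduced the stress-induced luciferase reporter signal by more than about 70% of percent inhibition, limit read from the data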
# MPTP block: blocks calcium-induced mitochondrial swelling; inhibition, % at 10 µM; hit rate 1.4% among 360,000; AID 602449; isolated mouse mitochondria, Ca2+ swelling absorbance, 30 min;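 active = inhibition of 50% or more, scaled per plate between neutral and stimulator controls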
# WT yeast gro inh: growth inhibition of WT yeast, mitochondrial fusion screen. mitochondrial fusion phenotypic screen, WT strain. inhibition, % at 10 µM. hit rate 2.1% among 190,000; in the data active = inhibition above about 58%; tested in S. cerevisiae
# GRIN3A LBD mod: modulators (binders) of human NR3A ligand-binding domain; NR3A LBD differential scanning fluorimetry, Tm shift; 0% = protein alone, 100% = glycine-bound protein; Tm shift relative to glycine control, % at 25 µM; hit rate 2.5% among 340,000; AID 1259313;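 active = melting temperature shift of at least 10% of the positive control shift, at one fixed dose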
# EBV gp42 inh: blocks Epstein-Barr virus glycoprotein 42 binding; hit rate 0.42% among 220,000; Q1HVG2; inhibition, % (tested at 21.74 µM); Fluorescence polarization binding assay, mP read-out; in the data active = inhibition above about 50%
# Target sequence (Q1HVG2 whole entry, looked up): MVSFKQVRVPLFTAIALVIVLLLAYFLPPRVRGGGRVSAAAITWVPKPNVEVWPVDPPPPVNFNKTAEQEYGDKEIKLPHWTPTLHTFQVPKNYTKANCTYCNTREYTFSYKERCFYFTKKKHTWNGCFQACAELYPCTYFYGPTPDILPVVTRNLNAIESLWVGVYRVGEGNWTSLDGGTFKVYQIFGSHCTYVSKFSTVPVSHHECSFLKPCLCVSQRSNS
# Tb MetRS inh: Trypanosoma brucei MetRS inhibition. purified T. brucei MetRS, ATP depletion, Kinase-Glo luminescence. inhibition, % at 11.9 µM. hit rate 0.4% among 360,000;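 active = inhibition above a per-plate cutoff of the control wells' mean inhibition plus 3 SD, cut at about 5.5% in these data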
#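 Dosing: 11.9 µM single point; system: parasite MetRS enzyme; technique: luminescence of leftover ATP; times: 15 min enzyme-compound preincubation, 2 h reaction, 10 min detection, 25 °C; replicates: each compound tested once; read-out basis: percent inhibition relative to median high and low control wells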
# Tb MetRS conf: confirmation of Trypanosoma brucei MetRS inhibitors | shares compounds with Tb MetRS inh | T. brucei MetRS enzyme, luminescence (ATP depletion) | inhibition, % at 11.9 µM | hit rate 93% among 1,400; in the data active = inhibition above about 7%
# Jurkat cytotox: counter-screen for T. brucei MetRS inhibitors: Jurkat cell cytotoxicity; shares compounds with Tb MetRS inh; Jurkat cells viability, ATP luminescence; inhibition, % at 8.3 µM; hit rate 12% among 1,400; AID 624413; in the data active = inhibition above about 15%
# TbMetRS FP orth: inhibits T. brucei methionyl tRNA synthetase in orthogonal FP test | shares compounds with Tb MetRS inh | purified T. brucei MetRS, fluorescence polarization | inhibition, % at 11.9 µM | hit rate 44% among 1,400 | AID 651607; in the data active = inhibition above about 17%
# Hits are given with their value; . = inactive; / = no result given.
SMILES,CHOP inh,MPTP block,WT yeast gro inh,GRIN3A LBD mod,EBV gp42 inh,Tb MetRS inh,Tb MetRS conf,Jurkat cytotox,TbMetRS FP orth
CC(C)c1cccc(C(C)C)c1NC(=O)COC(=O)C1CCC1,/,.,/,/,/,.,/,/,/
Cn1c(NCc2cc(Br)ccc2O)nc2ccccc21,.,.,.,.,.,41.3,57.6,.,24.4
NS(=O)(=O)c1cccc(NC(=O)Cc2ccc(Cl)c(Cl)c2)c1,.,.,.,.,.,12,19,.,.
CC(C)c1ccc(S(=O)(=O)c2nnn3c2nc(N2CCCCC2)c2ccccc23)cc1,.,.,.,.,.,.,/,/,/
COCCNC(=O)CS(=O)Cc1nc(-c2ccccc2C)oc1C (stereo not drawn),.,.,.,.,.,59,.,.,.
O=C(CNc1cccc2ccccc12)N/N=C/c1ccc[nH]1,.,.,/,.,.,9.8,65,64,44
CCOC(=O)C1CCN(C(=O)COC(=O)c2ccc3[nH]c4c(c3c2)CCCC4)CC1,/,.,/,.,/,.,/,/,/
O=C(NCCc1ccncc1)Nc1ccc(Cl)cc1,.,.,.,.,.,6.2,14,.,.
COc1ccc(/C(O)=C2/C(=O)C(=O)N(Cc3ccco3)C2c2cccs2)cc1 (stereo not drawn),.,.,.,.,.,.,/,/,/
C(=NN=Cc1c[nH]c2ccccc12)c1c[nH]c2ccccc12,/,.,/,/,/,.,/,/,/
Cc1cc(Br)ccc1NC(=O)c1ccc(-n2cncn2)c([N+](=O)[O-])c1,/,.,/,.,/,32,79,.,52
CC(C)(C)OC(=O)N(Cc1ccccc1)Cc1ccccc1OCc1cccc(NC(=O)C2CC2)c1,/,.,/,.,/,.,/,/,/
COc1ccc(S(=O)(=O)NC(=O)C2(C)CCN2C(=O)C2CC2)cc1 (stereo not drawn),/,.,/,/,/,10.5,5.8,.,.
COc1ccc(/C=C2\SC(=O)N=C2N)cc1,.,.,.,.,.,22,67,.,37
CCN(CC)S(=O)(=O)c1ccc(N2CCOCC2)c(NC(=O)CC2OC(=O)c3ccccc32)c1 (stereo not drawn),/,.,/,.,/,.,/,/,/
O=C(NCc1nc2ccccc2[nH]1)C1=C[C@H](c2ccc(C(F)(F)F)cc2)C[C@H](OCCCCO)O1,/,.,/,.,/,31,69,.,38
C/C(=N\Nc1ccc(S(N)(=O)=O)cc1[N+](=O)[O-])c1ccc2c(c1)OCO2,.,.,.,.,.,.,/,/,/
O=C(Nc1ccccc1OC(F)F)c1ccc(-n2cncn2)c([N+](=O)[O-])c1,/,.,/,.,/,19,52,.,22
C=CCNC(=S)NNC(=O)COc1ccc2cc(Br)ccc2c1,.,.,59,.,.,19,46,.,24
Cc1ccc(C2CC(=O)NC(SCc3ccccc3)=C2C#N)cc1 (stereo not drawn),.,.,.,.,.,.,/,/,/
O=C1c2ccccc2C(=O)N1Cc1nc2ccccc2c(=O)n1Cc1ccco1,/,/,/,.,/,/,/,/,/
O=C(NCc1cccnc1)c1cc(Sc2ccc(F)cc2F)nc2ccccc12,.,.,.,.,.,.,/,/,/
O=C1/C(=C/c2c[nH]c3ccccc23)CCC/C1=C\c1c[nH]c2ccccc12,.,.,.,.,.,6.2,7.5,18,18
CCCOP(=O)(c1ccc(N(C)C)cc1)C(O)c1ccc(Cl)cc1 (stereo not drawn),/,.,/,.,/,.,/,/,/
CC(=O)Nc1ccc(S(=O)(=O)Nc2nc3ccccc3nc2N2CCCC2)cc1,.,.,.,.,.,.,/,/,/
SMILES,CHOP inh,MPTP block,WT yeast gro inh,GRIN3A LBD mod,EBV gp42 inh,Tb MetRS inh,Tb MetRS conf,Jurkat cytotox,TbMetRS FP orth
COc1ccc(CNc2nc3ccccc3n2C)c(O)c1,.,.,/,.,.,.,/,/,/
OCCNc1nc(Nc2cccc(O)c2)nc2ccccc12,.,.,/,.,.,18,44,.,.
O=C(CSCc1c(Cl)cccc1Cl)Nc1ccccc1C(=O)N1CCOCC1,.,.,.,.,.,.,/,/,/
COc1cccc(Oc2cnc(N)nc2-c2ccc(OC)cc2O)c1,/,.,.,.,.,.,/,/,/
CC(NC(=O)c1cccc2c1Oc1ccccc1S2)C(=O)O (stereo not drawn),/,.,/,/,/,8.7,11.4,.,.
C=CCc1cccc(CNc2nc3ccccc3n2C)c1O,/,.,/,.,/,28.1,46.0,.,25.7
CC(C)(C)c1ccccc1NC(=O)c1ccc(-n2cncn2)c([N+](=O)[O-])c1,/,.,/,/,/,13,43,.,.
CCOC(=O)C(/C=C(\C#N)C(=O)OCC)=C(/N)N1CCN(c2ccc(OC)cc2)CC1,.,.,.,.,.,22,43,.,.
O=C(Nc1ccc(S(=O)(=O)Nc2cnc3ccccc3n2)cc1)c1ccc(Cl)c([N+](=O)[O-])c1,/,.,/,24,/,12,24,.,.
Cc1cc(C)c(/C=N/NC(=O)c2nnn(-c3nonc3N)c2CN2CCC(C)CC2)c(C)c1,/,.,/,.,/,.,/,/,/
O=C1c2ccccc2C(=O)c2c1cccc2-n1nnc2ccccc21,.,.,/,.,.,.,/,/,/
NC(Cc1ccc(Cl)cc1)c1csc(NC(=O)Nc2ccccc2)n1 (stereo not drawn),/,.,/,/,/,60.6,86.9,.,85.3
O=C(C1=C[C@@H](c2ccc3c(c2)OCO3)C[C@@H](OCCCCO)O1)N1CCN(Cc2ccc3c(c2)OCO3)CC1,.,.,.,.,.,18,55,.,25
CC(=O)C(Cc1ccc(Cl)nc1)(Cc1ccc(Cl)nc1)C(C)=O,.,.,.,.,.,.,/,/,/
COC(=O)COc1ccc(NC(=O)C(c2ccccc2)c2ccccc2)cc1,/,.,/,.,/,.,/,/,/
Cc1cc(CN(C)Cc2ccc(OCC(O)CN(C)Cc3ccccc3)cc2)on1 (stereo not drawn),.,.,.,.,.,.,/,/,/
O=C(COc1ccc(S(=O)(=O)N2CCCCC2)cc1)N1CCCCCC1,.,.,.,.,.,.,/,/,/
O=C(O)CCCCCn1c(O)c(C=C2N=c3ccccc3=N2)sc1=S,.,.,.,.,.,8.8,24.9,.,.
CCCC(C(=O)O)n1c(O)c(C=C2N=c3ccccc3=N2)sc1=S (stereo not drawn),.,.,/,.,.,5.8,33.3,.,.
Nc1n[nH]c(N)c1N=Nc1ccc(Cl)cc1Cl,.,.,.,20,.,9.7,22,19,36
COc1cc(C(=O)N2CCN(C(=O)Cc3ccccc3)CC2)cc(OC)c1OC,.,.,.,.,.,.,/,/,/
CC(Oc1ccc(F)cc1)C(=O)Nc1ccc(S(=O)(=O)NC2=NCCCCC2)cc1 (stereo not drawn),/,.,/,.,/,.,/,/,/
O=c1[nH]c2ccc(Cl)cc2c(=O)n1Cc1ccco1,81,.,.,.,.,9.4,28,.,.
Cc1ccc(S(=O)(=O)NC2(C(F)(F)F)NC(=O)N(c3ccc(F)cc3)C2=O)cc1 (stereo not drawn),/,.,/,.,/,.,/,/,/
